MPTP block – mitochondrial permeability transition pore inhibitors, primary screen, biochemical, isolated mouse mitochondria, absorbance; Ca2+ swelling absorbance, 30 min; inhibition, % at 10 µM; actives 1.4% (n = 360,000); AID 602449, 2012;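 active = inhibition of 50% or more, scaled per plate between neutral and stimulator controls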;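 note: 0% = DMSO wells given calcium and 100% = 1 mM EGTA wells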
V-ATPase pHluor – regulators of yeast V-ATPase proton pumping, primary screen, pHLuorin cytosolic pH fluorescence; AID 504577, 2011; response, % at 10 µM; actives 0.37% (n = 350,000); S. cerevisiae; in the data active = response mostly above about 7.3%, no sharp cut-off; inactive = mostly below about 5.4%; note: actives read high
T cell modulator – modulators of CD8 T cell-vesicle binding, primary screen, mouse 2C CD8+ T cells, flow cytometry; 2C CD8+ T cell-vesicle binding; active compounds read low; response (vesicle binding), % at 7 µM; actives 0.068% (n = 330,000); AID 2052, 2009;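 active = response, share of CD8 T cells binding vesicles, and their 90th percentile fluorescence all below set limits, cut at about 80% in these data, passing the limit was not always enough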;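 note: values below 100% mean blocked vesicle binding to the CD8+ T cells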
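Test system: purified 2C TCR transgenic mouse naive CD8+ T cells. Probe or stimulus: QL9-peptide-loaded Drosophila micro-vesicles bearing Ld, ICAM-1 and B7-1. Incubation: binding step 1.5 h, 37 °C, antibody labelling 20 min, ice. Measured by: flow cytometry of vesicle-bound cells.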
rCAG binder-1 – binders of r(CAG) RNA repeats, primary screen, biochemical, fluorescence; r(CAG) RNA repeat, TO-PRO-1 dye displacement fluorescence; inhibition, % at 3 µM; actives 1.3% (n = 370,000);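 active = inhibition above the plate cutoff, the mean of all test compounds on that plate plus 3 SD, cut at about 35% in these data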;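 note: 0% = DMSO alone and 100% = 100 µM mitoxantrone as full dye displacement; higher means more dye released from RNA so lower well fluorescence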
Exocytosis inh – LAMP-1 surface exposure blockers, TALL-104 cells – cell-based, flow cytometry, MLPCN library, primary screen | TALL-104 LAMP-1 surface exposure; cells stimulated with thapsigargin and PMA | inhibition, % at 10 µM | actives 0.66% (n = 360,000) | AID 651702, 2012;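 active = inhibition above about 55%, limit read from the data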
B2AR ag – beta2AR agonists driving receptor internalization, primary screen, cell-based, FAP fluorogen, flow cytometry; Beta-2 adrenergic receptor (Homo sapiens), P07550; Am2.2-beta2AR cells; response, % (test concentration not listed); actives 0.43% (n = 340,000); AID 504454, 2011;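 active = response above a set limit, near 3 SD of response in nonfluorescent compounds, cut at about 42% in these data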
Target sequence (P07550 whole entry, looked up): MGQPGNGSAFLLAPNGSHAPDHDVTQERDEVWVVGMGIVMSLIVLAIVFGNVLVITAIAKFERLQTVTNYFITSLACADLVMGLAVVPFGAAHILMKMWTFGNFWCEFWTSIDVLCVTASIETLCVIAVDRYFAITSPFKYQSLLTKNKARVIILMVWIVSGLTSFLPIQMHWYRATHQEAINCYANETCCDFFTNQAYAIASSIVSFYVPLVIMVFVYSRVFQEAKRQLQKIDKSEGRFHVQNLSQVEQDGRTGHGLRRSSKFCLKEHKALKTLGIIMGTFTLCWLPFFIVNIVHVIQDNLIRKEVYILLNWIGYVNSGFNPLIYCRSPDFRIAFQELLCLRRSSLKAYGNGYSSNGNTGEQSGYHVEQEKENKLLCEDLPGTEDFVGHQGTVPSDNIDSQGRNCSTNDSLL
Rh123 counter – fluorescence retest of MPTP screen hits in isolated mitochondria, single concentration. shares compounds with MPTP block. actives 78% (n = 5,000). membrane potential, Rhodamine 123 fluorescence. inhibition, % at 10 µM; in the data active = inhibition above about 22%;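 note: 0% = DMSO vehicle and 100% = positive control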
rCAG bind conf – small molecules binding CAG repeat RNA – biochemical, fluorescence, confirmation; shares compounds with rCAG binder-1; r(CAG) RNA repeat, TO-PRO-1 dye displacement fluorescence; inhibition, % at 3 µM; actives 70% (n = 4,300); AID 652065, 2013;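 active = inhibition above a per-plate cutoff, the mean inhibition of sample wells plus 3 SD, cut at about 35% in these data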;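 note: loss of TO-PRO-1 fluorescence as compound displaces dye from 1x1 AA loop RNA; 0% = DMSO only wells and 100% = 100 µM mitoxantrone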
DNA CAG counter – displacement of TO-PRO-1 from CAG DNA duplex, counter-screen for rCAG RNA repeat binder project, biochemical, fluorescence, TO-PRO-1 dye, d(CAG) DNA oligo; AID 652068, 2013; d(CAG) DNA oligo TO-PRO-1 dye displacement; shares compounds with rCAG binder-1; inhibition, % at 3 µM; actives 94% (n = 4,300);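 active = inhibition above its plate's cutoff, the mean test-well inhibition plus 3 SD, cut at about 4.8% in these data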;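 note: 0% = DNA dye mix with DMSO and 100% = 100 µM mitoxantrone; hits displace the dye from DNA and so lower well fluorescence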
dCAG dye DR – inhibitors of DNA CAG/GTC TO-PRO-1 complex, dose response, counter-screen for rCAG RNA repeat binder project, biochemical, fluorescence, TO-PRO-1 dye; shares compounds with rCAG binder-1; DNA CAG/GTC duplex TO-PRO-1 dye displacement fluorescence; IC50, µM; actives 20% (n = 250); in the data active = IC50 below about 10 µM
dCAG TOPRO ctr – TO-PRO-1 dye complex inhibitors on d(CAG) DNA, dose response, counter-screen, biochemical, fluorescence, late stage; shares compounds with rCAG binder-1; d(CAG) DNA duplex TO-PRO-1 dye displacement; IC50, µM; actives 80% (n = 30); AID 720649, 2013
rCAG binder-2 – molecules binding r(CAG) RNA repeats, late stage dose response, late-stage follow-up, biochemical, fluorescence, dose response, powder samples. shares compounds with rCAG binder-1. r(CAG) RNA TO-PRO-1 dye displacement. IC50, µM. actives 100% (n = 30)
Numbers without * were called inactive; i = inactive; / = no result given. Compounds with a hit are over-represented: about 3.8% of the library has one in this group of screens. Unless noted, the rule behind the calls is not given here.

SMILES	MPTP block	V-ATPase pHluor	T cell modulator	rCAG binder-1	Exocytosis inh	B2AR ag	Rh123 counter	rCAG bind conf	DNA CAG counter	others
CCOc1ccccc1N(CC(=O)Nc1cccnc1)S(C)(=O)=O	2	5	196	-1	7	-2	/	/	/
N#C/C(=N\Nc1cccc(C(F)(F)F)c1)C(=O)c1csc(-c2cccnc2)n1	84*	1	261	86*	15	2	61*	80*	49*
O=S(=O)(Nc1nc2ccccc2nc1N1CCN(c2ccccc2)CC1)c1ccc(F)cc1	79*	0	148	69*	-1	2	72*	67*	28*
CC(C)=CCc1c(O)cc2oc3c(CC=C(C)C)c(O)c(O)c(CC=C(C)C)c3c(=O)c2c1O	92*	-3	200	72*	4	21	7	67*	47*
CCCCN1CCN(C2=Nc3ccccc3Sc3ccccc32)CC1	/	/	/	0	/	/	/	/	/
Cc1ccc(C2(c3ccc(C)cc3)CC2C(=O)Nc2ccc([N+](=O)[O-])cc2O)cc1 (configuration not stated)	82*	0	601	66*	32	18	47*	62*	29*
O=C(O)c1ccc(OCc2ccc(C(=O)O)o2)cc1	1	2	198	1	-8	0	/	/	/
Cc1cccc(N(C)S(=O)(=O)c2cccc3nsnc23)c1	0	-5	374	-3	2	-2	/	/	/
CCSc1nsc(NC(=O)Nc2cccc(F)c2)n1	98*	-1	229	63*	23	18	80*	16	17*
COc1ccccc1NS(=O)(=O)c1cccc(NC(=O)Nc2cccc(Cl)c2)c1	81*	-1	243	35*	-5	16	76*	27	13*
COC(=O)C1CN(Cc2cn(Cc3ccc(F)cc3)nn2)CCS(=O)(=O)N1Cc1ccccc1 (configuration not stated)	/	/	/	4	/	/	/	/	/
O=C(Nc1nnc(-c2ccccc2Cl)o1)c1nc2ccccc2s1	96*	-1	541	40*	0	1	-9	47*	13*
O=C(Nc1ccc(Cl)c(Cl)c1)Nc1nccs1	87*	-1	400	62*	12	17	68*	17	22*
COc1ccc(NS(=O)(=O)c2ccc(O)c(NC(=O)c3ccc(S(=O)(=O)N4CCCCCC4)cc3)c2)cc1	66*	6	231	68*	-3	3	49*	78*	39*
Cc1cccc2sc(NNC(=O)c3cc(-c4cccs4)nc4ccccc34)nc12	68*	0	420	38*	13	17	87*	36*	16*
O=C(Nc1nc2ccccc2s1)c1cc(-c2ccco2)nc2ccccc12	0	1	254	20	-5	3	/	/	/
O=C(Nc1cccc(Cl)c1)Nc1nc(-c2ccccc2)cs1	94*	4	378	50*	15	-1	83*	21	20*
Cc1ccc(C)n1NC(=O)c1ccccc1O	78*	-2	655	36*	2	2	58*	22	13*
O=C(NC(=S)Nc1cc(C(F)(F)F)ccc1Cl)c1ccccc1	-2	3	191	1	5	1	/	/	/
O=C(COc1ccccc1/C=C1\SC(=S)NC1=O)Nc1ccc(F)cc1	61*	-1	268	39*	-5	12	78*	71*	32*	dCAG dye DR=i;dCAG TOPRO ctr=2.8*;rCAG binder-2=1.1*
O=C(C=Cc1ccccc1)c1cc(Br)ccc1O	-2	1	/	1	-6	7	/	/	/
CCC(=O)Nc1ccc(S(=O)(=O)Nc2cc(C)on2)cc1	0	-4	252	-1	-1	-8	/	/	/
COc1ccc(-n2c(SCC(=O)Nc3ccc(Oc4ccccc4)cc3)nnc2-c2ccc(C)cc2)cc1	/	/	/	9	/	/	/	/	/
Cc1ccc(NC(=S)NNC(=O)c2cccc([N+](=O)[O-])c2)cc1Cl	79*	11	312	73*	26	4	65*	70*	24*
CC(C)(C)c1ccc(NC(=O)COC(=O)c2ccc(NS(=O)(=O)c3ccc(F)c(F)c3)cc2)cc1	60*	6	241	70*	10	13	60*	67*	24*
SMILES	MPTP block	V-ATPase pHluor	T cell modulator	rCAG binder-1	Exocytosis inh	B2AR ag	Rh123 counter	rCAG bind conf	DNA CAG counter	others
COc1ccc(CN(C)S(=O)(=O)c2nnc(NC(=O)c3cccc(F)c3)s2)cc1	54*	-5	394	41*	6	19	81*	64*	25*
Cc1csc(NC(=O)c2ccc(COc3ccccc3F)o2)n1	/	/	/	6	/	/	/	/	/
Cc1ccc(S(=O)(=O)N(CC(=O)NC2CCC(C)CC2)c2cc(C)cc(C)c2)cc1 (configuration not stated)	/	/	/	2	/	/	/	/	/
CC(C)C(N)c1csc(NC(=O)Nc2ccc(OC(F)(F)F)cc2)n1 (configuration not stated)	70*	/	/	40*	1	/	88*	26	2
N#Cc1cccc(OC[C@@H](O)CN2CCC(C(O)(c3ccccc3)c3ccccc3)CC2)c1	/	/	/	-2	/	/	/	/	/
COC(=O)C1=C(C)N(C)C(=NCc2ccc3c(c2)OCO3)NC1c1ccc(Cl)cc1 (configuration not stated)	/	/	/	12	/	/	/	/	/
CC(C)(C)c1ccc(S(=O)(=O)N2CCC(c3cn4ccccc4n3)CC2)cc1	/	/	/	7	/	/	/	/	/
